Only some compounds are listed: those with a hit (about 2.1% of all), similar ones and a draw of the others.
miR122 inh: inhibitors of miR-122 in Huh7 cells | Huh7 miR-122 Renilla luciferase sensor, 48 h; neutral wells = 0, positive control = 100 | hit rate 0.3% among 340,000 | activation (reporter increase), % at 12.5 µM;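 active = mean replicate activation score at least 90 and every replicate individually at or above 90; inconclusive = only one of the two criteria met; inactive = neither criterion met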;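 also: higher luciferase means less miR-122 activity so hits act as miR-122 inhibitors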
CAL PDZ FP-1: human CAL PDZ-peptide interaction inhibition; inhibition, % at 20 µM; hit rate 0.02% among 330,000; AID 504414; Q9HD26; purified CAL PDZ, TMR-peptide fluorescence polarization, 1 h;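 active = highest replicate inhibition of at least 40%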
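System: tagged CAL PDZ domain. Schedule: 1 h room-temperature incubation prior to read. Signal: fluorescence polarization (mP). Measure: percent inhibition from loss of millipolarization.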
SR-BI DiI inh: blocks mouse SR-BI lipid uptake from DiI-HDL; Q61009; ldlA[mSR-BI] CHO cells, DiI-HDL uptake fluorescence, 3 h; inhibition, % at 12.5 µM; hit rate 0.96% among 320,000; AID 488896;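 active = mean replicate inhibition of at least 70% and a set share of replicates each scoring 70 or more; inconclusive = meets just one of the two criteria; inactive = fails both criteria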
Target sequence (Q61009 whole entry, looked up): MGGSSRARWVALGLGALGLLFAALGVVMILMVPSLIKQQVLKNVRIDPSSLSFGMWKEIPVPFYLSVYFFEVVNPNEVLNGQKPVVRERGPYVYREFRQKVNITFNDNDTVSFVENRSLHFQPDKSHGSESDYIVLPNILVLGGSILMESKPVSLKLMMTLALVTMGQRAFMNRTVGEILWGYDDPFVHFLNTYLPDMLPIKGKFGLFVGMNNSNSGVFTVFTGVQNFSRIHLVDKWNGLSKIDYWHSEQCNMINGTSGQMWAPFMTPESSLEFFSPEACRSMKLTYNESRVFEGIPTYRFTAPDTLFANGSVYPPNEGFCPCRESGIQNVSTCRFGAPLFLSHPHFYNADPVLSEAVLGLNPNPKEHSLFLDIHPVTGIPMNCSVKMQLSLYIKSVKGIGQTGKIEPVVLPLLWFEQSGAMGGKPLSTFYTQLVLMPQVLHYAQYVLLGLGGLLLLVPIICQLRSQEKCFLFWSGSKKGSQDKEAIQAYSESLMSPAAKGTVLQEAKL
SR-BI DiI-HDL act: activators of SR-BI mediated HDL lipid uptake; AID 504775; hit rate 0.096% among 320,000; CHO ldlA[mSR-BI] cells, DiI-HDL uptake fluorescence, 3 h; 100 = double the neutral-control signal; activation, % at 12.5 µM;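 active = mean replicate activation of at least 60% and every replicate at or above 60%; inconclusive = mean or all-replicate condition met, but not both; inactive = mean below 60% and not all replicates reaching 60%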
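Material – SR-BI-overexpressing, LDLR-lacking CHO cells · Medium – BSA-supplemented, HEPES-buffered Ham's F12, pH 7.4 · Doses – single concentration · Times – compound with DiI-HDL co-incubation, 3 h at 37 °C · Measured by – bottom-read fluorescence, 550/595 nm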
ARNT-TACC3 inh: disrupts binding between human ARNT and TACC3 | AID 623870 | inhibition, % at 9.99 µM | AlphaScreen His-ARNT PAS-B/GST-TACC3 binding, luminescence; TACC3 fragment carries E629A point mutation | hit rate 0.66% among 390,000;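 active = mean inhibition of replicates at least 50% and at least half of replicates each reaching 50%; inconclusive = half or more replicates reach 50% but mean below 50%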
CAL PDZ FP-2: blocks peptide binding to the human CAL PDZ domain | purified CAL PDZ, TMR-peptide fluorescence polarization, 1 h | inhibition, % at 24.9 µM | hit rate 0.92% among 300,000 | AID 602252;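 active = mean inhibition of at least 30% with at least half of replicates also reaching 30%; inconclusive = no clear call, values can overlap the other calls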
ARNT Alpha ctr: counter-screen for ARNT/TACC3 inhibitors: AlphaScreen artifacts; His-ARNT PASB-GST AlphaScreen artifact counter-screen, luminescence; shares compounds with ARNT-TACC3 inh; AID 651705; hit rate 50% among 1,200; AC50, µM (doses to about 68 µM);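 active = every separate test run was called active for a drop in luminescence, with AC50 within twice the top valid dose, actives reach about 71 µM in these data; inconclusive = the separate test runs disagree in their calls; inactive = all runs inactive, including signal change in the wrong direction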
A number is an active result; . = inactive; ? = inconclusive; / = no result given; + = active, no number.

SMILES | miR122 inh | CAL PDZ FP-1 | SR-BI DiI inh | SR-BI DiI-HDL act | ARNT-TACC3 inh | CAL PDZ FP-2 | ARNT Alpha ctr
Cc1cccc(CNc2nc(-c3ccccn3)nnc2-c2ccccc2)c1 | / | / | / | / | / | / | 2.1µM
C/C(=N\NC(=O)C(C)Oc1ccc([N+](=O)[O-])cc1)c1ccccn1 (stereo not drawn) | . | . | . | . | 54 | / | 34µM
Oc1cc(-c2ccncc2)cc2cccnc12 | / | . | . | . | 67 | . | 12µM
Cc1ccccc1NS(=O)(=O)c1cccc(C(=O)Nc2cccc(C(=O)O)c2)c1 | . | . | . | . | . | . | /
COCC(=O)Nc1ccc2c(c1)C(=O)N(C)C[C@@H](OC)[C@H](C)CN(C(=O)c1ccccc1F)[C@@H](C)CO2 | . | / | / | / | . | / | /
Oc1c(Cl)cc(CN2CCOCC2)c2cccnc12 | . | . | . | . | 71 | . | 7.3µM
O=C(N[C@@H]1CC[C@H](CCn2cc(-c3ccccn3)nn2)O[C@H]1CO)c1ccccc1 | / | / | / | / | 76 | / | 60µM
c1ccc(-c2nnc(-c3ccccn3)nc2NCc2cccnc2)cc1 | / | / | / | / | / | / | 0.69µM
COc1ccc(NC(=O)N[C@H]2CC[C@H](CCn3cc(-c4ccccn4)nn3)O[C@@H]2CO)cc1 | . | / | / | / | 20 | / | 36µM
COc1cc(OC)cc(C(=O)Nc2ccc3nc4n(c(=O)c3c2)CCCC4)c1 | / | . | . | . | . | . | /
O=[N+]([O-])c1cc(Cl)cc(/C=N\Nc2ccccn2)c1O | . | . | . | . | 56 | . | 25µM
COc1ccc(NC(=O)Nc2ccc3c(c2)C(=O)N([C@@H](C)CO)C[C@H](C)[C@@H](CN(C)S(=O)(=O)c2cccs2)O3)cc1 | . | / | / | / | . | / | /
COc1ccc(-c2nc(CN3CCC(C(=O)NC4CCCc5ccccc54)CC3)c(C)o2)cc1OC (stereo not drawn) | . | . | / | / | 56.3 | . | .
NNC(=O)c1oc2nc(-c3ccco3)cc(-c3ccco3)c2c1N | . | / | / | / | / | / | /
CCCNC(=O)C[C@@H]1CC[C@@H]2[C@H](COc3ccc(NC(=O)Cc4cccs4)cc3C(=O)N2C)O1 | . | / | / | / | . | / | /
O=C(COc1ccc(Cl)cc1)Nc1nnc(-c2ccco2)o1 | / | . | . | . | 25 | 46 | .
Cc1[nH][nH]c(=O)c1C(c1ccc(Br)cc1)c1c(C)[nH][nH]c1=O | . | . | . | . | 11.3 | . | .
C[C@@H](O)C#Cc1cnc2c(c1)C(=O)N([C@@H](C)CO)C[C@H](C)[C@H](CN(C)C(=O)Cc1ccccn1)O2 | . | / | / | / | . | / | /
COCC1CCN(C(=O)c2ccc3oc(C(C)C)nc3c2)C1 (stereo not drawn) | . | / | / | / | / | / | /
O=C1C=C(O)c2cccc(O)c2C1=O | . | . | . | . | 51.5 | . | .
COc1cccc(NC(=O)N2C[C@H](O)COC[C@H]3O[C@H](CC(=O)NCCCN4CCOCC4)CC[C@@H]32)c1 | . | / | / | / | . | / | /
CCC1(C)NC(=O)N(CC(=O)c2cc(C)n(C3CC3)c2C)C1=O (stereo not drawn) | / | . | . | . | . | . | /
Cc1nn(Cc2ccccc2)c(C)c1NC(=O)CCCn1nc([N+](=O)[O-])c(Cl)c1C | . | . | . | . | . | / | /
CCCCN(CC)c1nc(N)c2c(N)nc(OCC)cc2c1C#N | . | . | . | . | 10.3 | . | .
O=C(C[C@H]1C[C@H]2c3cc(NC(=O)CC4CC4)ccc3O[C@H]2[C@@H](CO)O1)NCc1ccc2c(c1)OCO2 | . | / | / | / | / | / | /
SMILES | miR122 inh | CAL PDZ FP-1 | SR-BI DiI inh | SR-BI DiI-HDL act | ARNT-TACC3 inh | CAL PDZ FP-2 | ARNT Alpha ctr
COc1cc(/C=N/N(CCO)C2=NS(=O)(=O)c3ccccc32)cc(OC)c1OC | . | . | . | . | 41.2 | . | .
Cc1ccc(NC(=O)CSc2nnc(CNC(=O)c3ccco3)o2)cc1 | . | . | . | . | . | . | /
O=C(c1cccc(F)c1)N1C[C@H]2[C@@H](c3ccccc31)[C@H](CO)N2C(=O)c1ccc(F)cc1 | . | / | / | / | . | / | /
CC(C)(C)C1CCC(=NNC(=S)Nc2cccnc2)CC1 (stereo not drawn) | / | . | . | . | . | . | /
Cc1ccc(CNc2nc(-c3ccccn3)nnc2-c2ccccc2)cc1C | / | / | / | / | / | / | 2.8µM
O=C(NCC1CCCO1)c1onc(CSc2ccc(F)cc2)c1C(=O)O (stereo not drawn) | / | . | . | . | 23.6 | . | .
C[C@@H]1CN([C@H](C)CO)C(=O)c2cc(NS(C)(=O)=O)ccc2O[C@@H]1CN(C)S(=O)(=O)c1ccc(F)cc1 | . | / | / | / | + | / | .
C[C@H]1CCCCO[C@@H](CN(C)Cc2ccc(C(=O)O)cc2)[C@@H](C)CN([C@@H](C)CO)C(=O)c2cc(NC(=O)CCC(F)(F)F)ccc2O1 | . | / | / | / | . | / | /
Cn1cccc1/C=C(\C#N)C(N)=S | . | . | . | . | . | . | /
COc1ccc(CCNC(=O)CSc2nnc3ccc(-c4ccccn4)nn23)cc1 | . | . | . | . | 48 | . | 68µM
Cc1[nH]c(=O)[nH]c(=O)c1/C=N/NC(=O)[C@H](C)NC(=O)OC(C)(C)C | . | . | / | / | 54.5 | . | .
Cc1ccc(CNc2nc(-c3ccccn3)nnc2-c2ccccc2)cc1 | / | / | / | / | / | / | 1.5µM
C[C@H](CO)N1C[C@H](C)[C@@H](CN(C)S(=O)(=O)c2ccc(Cl)cc2)Oc2c(NC(=O)Nc3cccc4ccccc34)cccc2C1=O | . | / | / | / | 52 | / | 24µM
O=c1c2ccccc2nc(-c2ccco2)n1/N=C/c1ccccc1O | . | . | . | . | . | . | /
O=C(NCCCn1ccnc1)c1ccc2nccnc2c1 | . | . | . | . | 58.1 | / | .
Cc1ccc(Nc2nnc(C(C)(C)C)c(=O)n2N)cc1 | / | . | . | . | . | . | /
COc1ccccc1N(C)S(=O)(=O)c1ccc(C(=O)Nc2ccc(N3CCOCC3)cc2)cc1 | / | . | . | . | . | . | /
COc1ccc(/C=C/c2c(-c3ccccc3OC)sc3ccccc23)cc1OC | / | . | . | . | . | . | /
CO[C@@H]1CN(C)C(=O)c2ccc(NC(=O)c3ccccn3)cc2OC[C@@H](C)N(C(=O)C2CC2)C[C@H]1C | / | / | / | / | 57 | / | 32µM
CN(C)S(=O)(=O)n1cc(/C=C(\NC(=O)c2ccccc2F)C(=O)N2CCCC2)c2ccccc21 | . | . | . | . | . | . | /
CO[C@H](CN(C)S(=O)(=O)c1ccc(Cl)cc1)[C@@H](C)CN(C(=O)Nc1ccccc1F)[C@@H](C)CO | / | / | / | / | . | / | /
CC(C)(C)Nc1nc(-c2ccc3c(c2)CCN3C(=O)C2CC2)cs1 | / | . | / | / | . | . | /
